Most compounds without a hit are left out; they make up all but 1.3% or so of the library.
TPT1 inh: blocks Candida albicans tRNA 2'-phosphotransferase; inhibition, % at 5 µM; AID 1962; recombinant caTPT1, FP RNA substrate dephosphorylation; hit rate 0.81% among 300,000;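 active means inhibition above the mean of all tested compounds plus 3 SD, set per screening campaign, cut at about 24% in these data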;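 further: plate controls were DMSO alone for no effect and ferristatin control at 100 nM for full effect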
Rpn11 block: Rpn11 (human) deubiquitinase inhibition. O00487. human 26S proteasome, Ub4-pepOG fluorescence polarization; 20S core pre-blocked with epoxomicin. inhibition, % at 20 µM. hit rate 0.59% among 360,000;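 active means inhibition at 20 µM, scaled to each plate's controls, above about 33%, limit read from the data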
Target sequence (O00487 whole entry, looked up): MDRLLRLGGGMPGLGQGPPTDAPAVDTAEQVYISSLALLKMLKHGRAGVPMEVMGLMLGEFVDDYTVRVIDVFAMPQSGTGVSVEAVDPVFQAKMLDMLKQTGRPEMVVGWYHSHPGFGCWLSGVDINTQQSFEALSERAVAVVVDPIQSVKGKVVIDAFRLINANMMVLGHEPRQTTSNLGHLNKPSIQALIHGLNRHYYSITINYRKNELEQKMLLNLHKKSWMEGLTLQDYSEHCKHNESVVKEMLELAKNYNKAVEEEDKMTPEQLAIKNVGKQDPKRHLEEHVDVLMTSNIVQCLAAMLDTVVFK
XiGFP reactiv: X-chromosome reactivation activator; XiGFP mouse fibroblasts, % GFP-positive cells imaging, 3 d; cells co-treated with 5-aza-dC sensitizer; scaled so ellipticine positive control = 100%; activation, % at 7.58 µM; hit rate 0.055% among 360,000; AID 743238;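 active means mean normalized replicate activation at least 10% and every replicate at or above 10%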;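 further: 0% = median of on-plate neutral control wells and 100% = ellipticine 6 µM median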
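System: 68-5-11 XiGFP fibroblast line | Buffer or medium: DMEM containing 5-aza-dC | Compound: Single point | Times: Compounds 3 days, fix/stain 15 min at room temperature | Benchmarks: Positive control ellipticine, 6 µM final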
CSN deneddyl inh: blocks human CSN-mediated cullin deneddylation | Q92905 | AID 651999 | hit rate 0.38% among 360,000 | Purified CSN, SCF-Nedd8-OG deneddylation, fluorescence polarization | inhibition, % at 12.5 µM;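 active means pattern-corrected inhibition above about 35%, with an unprinted fluorescence ratio check between 0.5 and 1.5, limit read from the data, passing the limit was not always enough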;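 further: 0% = enzyme with substrate and 100% = substrate without enzyme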
Target sequence (Q92905 whole entry, looked up, one chain of several): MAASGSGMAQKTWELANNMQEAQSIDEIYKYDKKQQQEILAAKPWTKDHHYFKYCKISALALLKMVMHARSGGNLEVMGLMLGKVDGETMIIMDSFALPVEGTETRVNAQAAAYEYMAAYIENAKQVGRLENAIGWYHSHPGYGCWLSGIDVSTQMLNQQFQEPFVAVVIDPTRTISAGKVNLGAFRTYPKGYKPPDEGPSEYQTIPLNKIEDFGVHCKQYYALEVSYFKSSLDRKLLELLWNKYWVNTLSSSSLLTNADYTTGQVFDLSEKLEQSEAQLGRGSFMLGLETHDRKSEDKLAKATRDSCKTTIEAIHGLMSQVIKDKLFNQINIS
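assay system = purified human Csn5 enzyme expressed in HEK293T cells | amount = 0.24 nM enzyme | buffer or medium = Tris/NaCl/DTT buffer, pH 7.5 | reagent = 10 nM SCFSkp2-Nedd8OG | compound = one concentration, 12.5 µM, 0.25% DMSO | times = 90 min reaction at room temperature | signal = FP | read-out basis = % inhibition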
HNF4A DNA FP: change in binding of human HNF4 alpha to DNA | AID 1224865 | HNF4a-FITC DNA binding, fluorescence polarization, 1 h | hit rate 0.3% among 360,000 | activity change, % at 10 µM | P41235; in the data active means activity change above about 30%, passing the limit was not always enough
aDG glyco up: increases alpha dystroglycan glycosylation; Pro5-aDG cells, alpha-DG glycosylation AlphaScreen (IIH6); 0% Pro5, 100% B10-LARGE cell signal; activation, % at 10 µM; hit rate 0.22% among 360,000; AID 624168;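 active means activation of at least 8% versus controls, or a plate z-score of at least 8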;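 further: Pro5 are CHO cells carrying HIG-tagged alpha-DG that lacks glycosylation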
TPT1 inh confirm: confirmation of Candida albicans TPT1 inhibitors; shares compounds with TPT1 inh; recombinant caTPT1, fluorescence polarization, RNase T1 coupled; inhibition, % at 5 µM; hit rate 74% among 2,400; AID 2149;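 active means inhibition above the primary screen limit, the mean inhibition of all tested compounds plus 3 SD, cut at about 25% in these data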
RNase T1 counter: counter-screen for TPT1 inhibitors: inhibitors of Aspergillus oryzae RNase T1; shares compounds with TPT1 inh; RNase T1 cleavage, fluorescence polarization, 1536-well; inhibition, % at 5 µM; hit rate 83% among 2,400;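 active means inhibition above the solvent-only control well mean plus 3 SD, limit set per screening run, cut at about 23% in these data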;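 further: plate controls were DMSO wells with enzyme for no effect and wells without RNase T1 for full effect; inhibitors block cleavage so intact labeled substrate keeps polarization high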
* = called active by the depositor; · = no result shown; ! = repeats disagree.

SMILES	TPT1 inh	Rpn11 block	XiGFP reactiv	CSN deneddyl inh	HNF4A DNA FP	aDG glyco up	TPT1 inh confirm	RNase T1 counter
CCN1CCN(Cc2ccc(NC(=O)c3ccc(C)c(/C=C/c4cnc(Nc5cc(N6CCNCC6)nc(C)n5)cn4)c3)cc2C(F)(F)F)CC1	77.7*	·	·	56.9*!	125.3	-0.6	83.5*	86.8*
C[C@@H]1CN([C@H](C)CO)C(=O)c2cc(NC(=O)Nc3ccc4c(c3)OCO4)ccc2O[C@@H]1CN(C)C	·	·	-0.8	·	·	·	·	·
Cc1ccc2c(ccc[n+]2CC(=O)c2ccccc2)c1	9.7	-7.3	·	2.2	-2.7	-0.3	·	·
O=C(O)c1cccc(S(=O)(=O)Nc2ccc([N+](=O)[O-])cc2O)c1	-0.4	1.1	0.3	0.7	-3.7	-0.1	·	·
COc1ccc(NC(=O)Nc2ccc3c(c2)C(=O)N([C@H](C)CO)C[C@@H](C)[C@H](CN(C)S(=O)(=O)c2ccccc2)OCCCC[C@@H](C)O3)cc1	·	·	0.1	·	·	·	·	·
CC(C)NC(=O)Nc1ccc2c(c1)CC(=O)N([C@@H](C)CO)C[C@H](C)[C@H](CN(C)CC1CCCCC1)O2	·	·	0.4	·	·	·	·	·
O=C(C[C@H]1C=C[C@@H](NC(=O)C2CC2)[C@@H](CO)O1)NCCCN1CCOCC1	·	·	-0.4	·	·	·	·	·
O=[N+]([O-])C(/C=C(\Cl)[N+](=O)[O-])=C(N1CCCCC1)N1CCCCC1	35.1*	1.1	0.0	7.2	-0.3	2.7	41.6*	58.0*
CCOC(=O)c1c(NC(=O)C(C)Sc2cccc[n+]2[O-])sc2c1CCN(Cc1ccccc1)C2 (stereo unspecified)	71.2*	19.4	0.0	10.3	4.3	0.1	76.9*	85.6*
Cc1c2ccccc2cc[n+]1CCCS(=O)(=O)[O-]	-2.2	-2.1	0.0	1.9	-5.2	0.1	·	·
O=S(=O)(Nc1nc2ccccc2nc1Nc1ccc2c(c1)OCCO2)c1cccs1	78.4*	·	·	50.8*	47.8*	-0.1	89.6*	96.4*
O=[N+]([O-])c1ccc(N/N=C/c2cccc(O)c2O)cc1	51.0*	16.8	0.3	8.1	21.2	0.0	59.7*	74.2*
COCC(=O)Nc1ccc2c(c1)OC[C@@H](C)N(Cc1cccnc1)C[C@H](C)[C@H](OC)CN(C)C2=O	·	·	0.1	·	·	·	·	·
Cc1onc(-c2ccccc2)c1C(=O)Nc1sc2c(c1C#N)CCC2	17.5	20.7	·	20.2	12.9	0.4	·	·
CC(=O)C1=NOC2C(=O)N(c3ccc(Cl)cc3)C(=O)C12 (stereo unspecified)	-1.2	0.4	0.0	4.2	1.9	-0.1	·	·
CC(=O)N1c2ccc3ccccc3c2C2C=CCC2C1c1ccc(Br)cc1 (stereo unspecified)	36.1*	·	·	·	·	·	12.5	18.5
CCC(CO)[n+]1c(C)cc(/C=C2\Sc3ccccc3N2Cc2ccccc2)cc1C (stereo unspecified)	126.8*	·	102.7*	11.4	13.4	0.2	130.8*	134.4*
C[C@H](CO)N1C[C@H](C)[C@@H](CN(C)C(=O)Nc2ccc(F)cc2)Oc2cc(/C=C/c3ccccc3)ccc2S1(=O)=O	·	·	-0.3	·	·	·	·	·
COc1ccc(-n2c(O)c(/C=N/NS(=O)(=O)c3ccc(C)c([N+](=O)[O-])c3)c3ccccc3c2=O)cc1OC	100.0*	·	0.1	148.1	171.8	0.0	113.8*	112.5*
CS(=O)(=O)C1=NSC2=NC(=O)/C(=C\c3ccc(-c4ccccc4)o3)C(=N)N21	7.1	·	·	·	·	·	·	·
O=C1C(=Cc2ccc(Br)o2)C(=O)c2ccccc21	26.4*	·	·	50.1	-72.8	0.3	26.1*	28.4*
Cc1nc2ccccc2n1/N=C/c1ccc([N+](=O)[O-])s1	28.4*	·	7.0	0.3	-0.3	1.1	35.6*	59.0*
O=S(=O)(N[C@@H]1CC[C@@H](CCn2cc(C3CC3)nn2)O[C@H]1CO)c1ccc(Cl)cc1	·	·	-0.1	·	·	·	·	·
COc1ccc2c3c(n(C)c2c1)[C@H](CO)N(C(=O)c1cccc(F)c1)CC31CCN(CC2CC2)CC1	·	·	0.4	·	·	·	·	·
COc1cc(/C=C(\C#N)c2nc3c(s2)CCCC3)ccc1O	145.6*	·	·	·	·	·	168.2*	152.4*
SMILES	TPT1 inh	Rpn11 block	XiGFP reactiv	CSN deneddyl inh	HNF4A DNA FP	aDG glyco up	TPT1 inh confirm	RNase T1 counter
O=C(NCc1cc(C(F)(F)F)ccc1Cl)c1cccc2c1C(=O)c1ccc(N3CCOCC3)cc1S2(=O)=O	·	34.0	-0.3	22.5	25.4	-0.1	·	·
CCOC(=O)/C(C#N)=C/c1cc(C)n(-c2ccccc2)c1C	4.2	-0.8	·	-0.1	-1.3	0.8	·	·
O=C(C(=O)N1CCCCCC1)c1c[nH]c2ccccc12	·	-0.6	0.3	-3.7	-1.0	-0.1	·	·
C[C@H]1CN([C@@H](C)CO)C(=O)c2cc(NC(=O)CCN3CCOCC3)ccc2O[C@H]1CN(C)Cc1ccc(C(=O)Nc2ccccc2N)cc1	·	·	0.5	·	·	·	·	·
O=C1CCCCC1C(O)c1ccc(Cl)cc1 (stereo unspecified)	81.6*	·	·	·	·	·	1.2	3.2
Cn1cccc1CC(=O)N/N=C/c1cccc2ccccc12	32.6*	-14.0	·	1.1	-2.4	-0.3	19.5	29.8*
CCOC(=O)C1=C(C)N=c2s/c(=C/c3ccco3)c(=O)n2C1c1cccc(OC)c1 (stereo unspecified)	31.2*	·	·	·	·	·	25.3*	34.9*
CC(=O)/C(=N/Nc1ccccc1Cl)Sc1nnc(C(O)c2ccccc2)n1-c1ccccc1 (stereo unspecified)	47.9*	-8.2	0.1	-6.1	0.4	-0.2	5.8	5.7
Cc1nc2ccccc2nc1OCC(=O)Nc1ccccc1	95.8*	10.3	0.0	0.2	-0.1	0.0	4.2	4.9
COc1ccc(NC(=O)C2CCCN2C(=O)Oc2ccccc2)cc1 (stereo unspecified)	47.3*	-1.4	0.0	-7.1	-6.0	0.0	6.1	6.0
CC1(C)CC(=O)C=C(NNC(=O)c2ccccc2O)C1	38.8*	25.0	·	8.3	8.6	0.0	46.2*	57.4*
CCCC(=O)Nc1ccc2c(c1)C(=O)N(C)C[C@@H](OC)[C@@H](C)CN(C(=O)c1ccncc1)[C@H](C)CO2	·	·	0.5	·	·	·	·	·
CCOC(=O)N1CCN(C(=O)CN(Cc2ccccc2)S(C)(=O)=O)CC1	-1.8	1.1	·	-0.6	0.1	-0.3	·	·
Cc1oc(C)c2c(=O)ccc3c(c12)OC(N)=C(C#N)C3c1ccc(F)cc1 (stereo unspecified)	30.8*	·	·	27.0	17.6	-0.1	16.5	28.3*
COc1ccc(Cn2c(O)cc(=O)[nH]c2=O)cc1	26.4*	15.8	·	15.1	0.5	0.0	21.4	27.8*
